Assay outcomes as filed in PubChem BioAssay.
CHOP UPR activ: apoptotic UPR (CHOP) activation; AID 449763; CHO-CHOP luciferase reporter, luminescence; percent of tunicamycin response over DMSO baseline; 330,000 compounds, 0.34% hits; activation, % at 10 µM;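 active means at 10 µM dose, activation of 40% or more, normalized to positive control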;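 further: 100% = tunicamycin at 10 µg/mL and 0% = DMSO alone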
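Test system: CHO CHOP reporter cells. Input: 500 CHO-CHOP cells per well. Medium: F12 with 10% FBS. Technique: luciferase luminescence. Measure: percent activation relative to tunicamycin control. Dosing: 10 µM compound, 0.5% DMSO. Timing: 16-18 h cell attachment, then 6 h compound exposure, 37 °C.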
UPR XBP1 act: adaptive UPR (XBP1) activation; CHO-XBP1 luciferase reporter, IRE1-XBP1 UPR activation, luminescence; percent of tunicamycin response, DMSO as zero; 330,000 compounds, 0.33% hits; activation, % at 20 µM;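 active means versus positive control, 20 µM dose yields 30% or more activation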;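 further: 100% = tunicamycin at 10 µg/mL and 0% = DMSO only wells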
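Assay system: IRE1-XBP1 luciferase reporter CHO line. Input: 1000 cells/well. Buffer or medium: F12 with 10% serum. Doses: 20 µM, 1% DMSO. Times: overnight seeding at 37 °C, 6 h compound treatment at 37 °C. Technique: Steady-Glo luciferase glow luminescence, 10 min after reagent addition.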
CHOP inh: CHOP inhibition in unfolded protein response; CHO-K1 CHOP-promoter luciferase, tunicamycin-induced, 15-18 h; inhibition, % at 10 µM; 220,000 compounds, 3.8% hits;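 active means compounds that reduced the stress-induced luciferase reporter signal by more than about 70% of percent inhibition, limit read from the data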;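 further: 0% = tunicamycin plus vehicle and 100% = wells without tunicamycin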
Jurkat NFkB inh: inhibitors of the PMA/ionomycin-induced NF-kB reporter in Jurkat cells; AID 435003; PMA/ionomycin-induced NF-kB luciferase reporter, luminescence; 330,000 compounds, 0.53% hits; inhibition, % at 4 µM; in the data active means inhibition above about 50%
697 NFkB inh: lowers PMA/ionomycin-induced NF-kB signal in 697 B cells. inhibition, % at 4 µM. 697 B-cell NF-kB luciferase reporter, 16 h. 330,000 compounds, 0.33% hits. AID 435022; in the data active means inhibition above about 35%
XBP1 UPR conf: adaptive UPR (XBP1) activation, confirmed; CHO-XBP1 IRE1-XBP1 luciferase reporter, luminescence; activation, % at 20 µM; shares compounds with UPR XBP1 act; 1,000 compounds, 63% hits;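 active means reporter signal at least 30% of the positive control's activation in two or more of four replicate wells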;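 further: plate controls were DMSO negative control for no effect and tunicamycin 10 µg/mL positive control for full effect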
* = called active by the depositor; x = no result shown. This is one part of a sample in which hits are shown more often than they occur.

SMILES | CHOP UPR activ | UPR XBP1 act | CHOP inh | Jurkat NFkB inh | 697 NFkB inh | XBP1 UPR conf
CSc1ccccc1NC(=O)c1cc(-c2cccnc2)nc2ccc(Br)cc12 | 1 | 32* | 104* | -8 | 0 | 66*
CCOC(=O)c1c(C)nc2cc(C)ccn12 | 2 | 2 | 3 | -3 | -12 | x
CCOC(=O)C1=C(C)N=C2SC(C(=O)OC)=CC(=O)N2C1c1ccc(F)cc1 (configuration not stated) | 9 | 132* | 12 | 16 | -2 | 103*
Cc1ccccc1OCC(=O)NNC(=O)c1cc(S(=O)(=O)N2CCOCC2)ccc1N1CCCC1 | 2 | -3 | x | -10 | -5 | x
Cc1cccc(N(C(=O)C(F)(F)F)C(C(=O)NC2CCCCC2)c2cccs2)c1 (configuration not stated) | -1 | 2 | 39 | 2 | 15 | x
O=C(CN1C2=NCCCN2c2ccccc21)c1ccc(Cl)cc1Cl | 1 | 2 | 20 | -14 | -18 | x
Cc1ccc(C(C[N+](=O)[O-])c2c(-c3ccccc3O)[nH][nH]c2=O)cc1 (configuration not stated) | 16 | 31* | 11 | -4 | 1 | -2
O=C(NCCCn1ccnc1)c1nn2c(C(F)(F)F)cc(-c3ccc(Br)cc3)nc2c1Cl | 2 | 37* | 43 | 29 | -12 | 94*
CCN(C(=O)COC(=O)CCc1c[nH]c2ccccc12)c1c(N)n(Cc2ccccc2)c(=O)[nH]c1=O | 2 | -1 | x | 16 | 8 | x
CC1CN(C(c2cccs2)c2sc3ncnn3c2O)CC(C)O1 (configuration not stated) | 0 | -1 | 26 | 4 | 1 | x
Cc1cnc(Nc2nc3ccccc3o2)nc1C(=O)Nc1cccc(C(F)(F)F)c1 | 3 | 45* | 91* | -8 | -13 | 9
CC(=O)N/N=C/c1c(C)[nH]n(-c2ccccc2)c1=O | -1 | -1 | 56 | -2 | 5 | x
COc1ccccc1/C=N\NC(=O)c1ccc(COc2ccc(C)c(C)c2)o1 | 2 | 41* | x | -1 | -84 | 0
COC(=O)c1ccccc1NC(=O)c1ccc(-c2cccc(Cl)c2)o1 | 14 | 52* | 67 | -22 | -58 | 15
CC1CCC(C(C)C)C(OC(=O)Cn2c(-c3ccc(Cl)cc3)[n+](C)c3ccccc32)C1 (configuration not stated) | 9 | 87* | 25 | 32 | -73 | 86*
O=[N+]([O-])c1cccc(/C=C/c2ccc3cccc(O)c3n2)c1 | 32 | 98* | x | -40 | -130 | 158*
COc1ccc(NC(=O)c2ccccc2NC(=O)CSc2ccc(Cl)cc2)cc1 | 2 | 35* | -24 | -22 | -50 | 6
COc1ccc(C(C(=O)NC2CCCC2)N(C(=O)c2snc(-c3ccc(F)cc3)c2N)c2cccc(F)c2)cc1 (configuration not stated) | 14 | 37* | 48 | -3 | 0 | 16
COc1cc(CN2CCCCC2)ccc1OCc1ccccc1 | 4 | 37* | x | -89 | -25 | 1
CC(C)CNC(=O)c1c(N)n(/N=C/c2ccccn2)c2nc3ccccc3nc12 | 5 | 9 | 43 | -5 | -46 | x
Cc1cc(Nc2ccccc2)n(-c2ccccc2)n1 | -2 | 2 | 30 | -4 | 13 | x
CCn1nc(C)cc1C(=O)Sc1cccc(Br)c1 | 8 | 97* | 19 | 10 | 15 | 9
CCC[C@@H](CN[C@@H](CNC)[C@H](C)CC)NCC1CCC(C(C)(C)C)CC1 (some centres not stated) | 33 | 51* | x | 13 | 12 | 30*
NS(=O)(=O)c1ccc(NC(=O)COC(=O)c2cn(-c3ccccc3)nc2-c2ccc(F)cc2)cc1 | 3 | 68* | 78* | -5 | 0 | 89*
COC(=O)c1sccc1NC(=O)c1cc(-c2cccc(C)c2)nc2ccccc12 | -1 | 64* | 28 | 15 | 9 | 80*
SMILES | CHOP UPR activ | UPR XBP1 act | CHOP inh | Jurkat NFkB inh | 697 NFkB inh | XBP1 UPR conf
O=C(O)c1ccc(/C=C/c2nc3ccccc3c(=O)[nH]2)cc1 | -2 | -8 | x | -34 | -14 | x
COc1ccc(Cn2c(-c3ccccc3C)nc3c(c(=O)c4ccccc4n3C)c2=O)cc1 | 8 | 41* | x | -4 | -9 | 2
COc1ccc(Nc2ncnc3sc(C)cc23)c(OC)c1 | 5 | 30* | x | -15 | -22 | 1
O=C(Nc1ccc2oc(-c3ccccc3Cl)nc2c1)c1cncc(Br)c1 | 4 | 32* | 71* | -30 | -123 | 80*
O=C(NN1CCOCC1)c1ccc(Cl)cc1[N+](=O)[O-] | 2 | -7 | x | -6 | 6 | x
CCC1CCc2c(sc3nc(SCC(=O)NCc4ccco4)n(-c4ccccc4)c(=O)c23)C1 (configuration not stated) | 3 | 43* | 29 | 2 | -10 | 70*
Cc1nc2sc(C(=O)Nc3ccccc3)c(N)c2c(C)c1[N+](=O)[O-] | 39 | 91* | 24 | -124 | -140 | 19
O=C(NCCC1=CCCCC1)C(=O)NCC(c1ccco1)N1CCN(c2ccc(F)cc2)CC1 (configuration not stated) | 2 | 31* | 88* | -10 | 5 | 56*
CC(/C=N/NC(=O)c1n[nH]c2c1CCC2)=C\c1ccccc1 | 4 | 18 | x | 31 | -56 | x
COc1ccc(C(=O)O/N=C/c2c(C(F)(F)F)nn(C)c2SCc2ccccc2Cl)cc1 | 15 | 62* | 8 | -7 | 2 | 83*
COc1ccc(OC)c(NC(=O)COC(=O)CCCN=C2NS(=O)(=O)c3ccccc32)c1 | -1 | -1 | x | -9 | 0 | x
Cc1cc(C)n(-c2nc(NCCCO)c3c4c(sc3n2)CCCC4)n1 | -2 | 41* | -114 | -34 | -61 | 21
CC(=O)CSc1cc(-c2ccccc2)nc2ncnn12 | -1 | -2 | -4 | 4 | 14 | x
O=C(O)c1ccccc1Nc1cc(Cl)c2nonc2c1[N+](=O)[O-] | 1 | 0 | x | -4 | 14 | x
CC(C)(C)C1CCc2c(C(=O)NNC(=O)CCC(=O)O)csc2C1 (configuration not stated) | 0 | -3 | -29 | 7 | 3 | x
Cc1ccc(NC(=O)c2cnn(-c3ccccc3)c2C)c(C)c1 | 7 | -1 | x | -82 | -111 | x
Cc1[nH]c(C)c(S(=O)(=O)Nc2ccc(OC(F)(F)F)cc2)c1C(=O)N1CCCCC1 | 3 | 7 | x | 5 | -28 | x
